Source: PubChem BioAssay
Rows were chosen to be rich in hits. Some 2.9% of all compounds tested hit in one or more screens of this group.
dFosB act-1: activators of mouse delta FosB homodimer. P13346. 0.99% of 340,000 active. AID 493131. activation, % at 25 µM. purified delta FosB, TAMRA-CDK5 oligo fluorescence polarization; percent of positive-control signal above neutral wells;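 active means mean activation above about 17%, with every replicate also reaching it, limit read from the data, passing the limit was not always enough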
CDK5 inh: CDK5/p35 (human) kinase inhibition; Q00535+Q15078; Recombinant CDK5/p35, ADP-Glo luminescence, 60 min; inhibition, % at 10 µM; 0.01% of 330,000 active; AID 488839;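 active means highest replicate inhibition of at least 50% and at least 75% of replicates reaching 50%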;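 further: plate controls were DMSO neutral control for no effect and GW8510 at 10 µM for full effect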
Target sequence (Q00535 whole entry, looked up): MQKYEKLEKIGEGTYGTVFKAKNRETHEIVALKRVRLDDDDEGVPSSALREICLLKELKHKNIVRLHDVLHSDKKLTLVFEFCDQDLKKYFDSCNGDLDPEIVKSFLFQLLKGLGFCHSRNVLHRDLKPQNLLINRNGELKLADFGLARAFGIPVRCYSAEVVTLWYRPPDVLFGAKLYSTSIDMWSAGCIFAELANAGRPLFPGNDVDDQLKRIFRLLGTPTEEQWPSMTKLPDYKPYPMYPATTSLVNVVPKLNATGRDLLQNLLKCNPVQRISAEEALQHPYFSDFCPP
Target sequence (Q15078 whole entry, looked up): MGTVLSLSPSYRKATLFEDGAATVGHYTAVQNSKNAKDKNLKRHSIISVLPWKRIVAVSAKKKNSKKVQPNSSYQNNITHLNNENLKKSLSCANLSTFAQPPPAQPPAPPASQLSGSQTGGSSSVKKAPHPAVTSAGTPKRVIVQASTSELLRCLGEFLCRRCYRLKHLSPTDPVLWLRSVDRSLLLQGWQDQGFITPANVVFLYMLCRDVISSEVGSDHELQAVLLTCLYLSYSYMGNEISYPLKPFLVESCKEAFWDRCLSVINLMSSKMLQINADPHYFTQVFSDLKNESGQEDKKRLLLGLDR
Cneo AK release: causes C. neoformans cell lysis; adenylate kinase release luminescence, 4 h; normalised: neutral wells 0, clomiphene wells 100; lysis activity, % at 15 µM; 0.2% of 360,000 active; AID 651654;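 active means mean lysis activity across replicates of at least 80%, whatever share of replicates individually reach that level; inactive means mean lysis activity below 80%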
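Material – log-phase Cryptococcus neoformans yeast cells · Input – 5 × 10^6 yeast cells/mL · Medium – fresh YPD growth medium · Doses – single compound concentration per well · Timing – static 4 h at 37 °C with compound, 1 h detection · Detection – adenylate kinase release luminescence · Read-out – signal increase indicating cell lysis · Control set – Clomiphene as positive lysis control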
PAX8 reporter: lowers PAX8-driven luciferase in RMG-I cells; RMG-I TPO-luciferase reporter, SteadyGlo, 24 h; inhibition, % at 12.6 µM; 1.2% of 360,000 active; AID 652154;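 active means mean replicate inhibition at least 60% with every replicate also reaching 60%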;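 further: luciferase light reporting Pax8 driven TPO promoter activity; plate controls were median of neutral control wells for no effect and mitoxantrone controls for full effect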
Env fusion inh: inhibitors of HIV Env-mediated cell fusion. inhibition, % at 12.3 µM. 1.1% of 360,000 active. HeLa-JRFL Env/CEM21 cell fusion, luciferase. AID 651610;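 active means mean replicate inhibition score of at least 50 and every replicate individually at or above 50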;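 further: 0% = plate neutral controls and 100% = maraviroc near 300 nM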
INS-1E GSIS act: GLuc luminescence reporter in INS-1E cells, primary screen for activators of glucose-dependent secretion of insulin; INS-1E GLuc reporter insulin secretion, 2-3 h; activation, % at 16.6 µM; 0.61% of 370,000 active; AID 743287;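 active means lowest replicate activation of at least 40%, so every replicate reaches that level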;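 further: 0% = median of neutral control wells and 100% = median of IBMX positive control wells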
dFosB act-2: delta FosB (mouse) homodimer activation; activation, % at 24.9 µM; shares compounds with dFosB act-1; 2,400 tested, under 10 active; AID 588690; purified delta FosB, TAMRA-CDK5 oligo fluorescence polarization; normalised: neutral wells 0, positive control 100;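 active means highest replicate activation at or above 34% and every replicate reaching that threshold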;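 further: higher polarization means more probe DNA bound by delta FosB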
* marks the source's active call; other numbers are inactive results; ? = inconclusive; / = no result given; [ ] = dose if it differs, or a comment.

SMILES	dFosB act-1	CDK5 inh	Cneo AK release	PAX8 reporter	Env fusion inh	INS-1E GSIS act	dFosB act-2
Cn1nc(-c2ccc(C(=O)Nc3ccc(F)cc3)cc2)c2ccccc2c1=O	51*	3	/	/	/	/	-2
CCOc1ccc(C(C(=O)NCC2CCCO2)N(Cc2cccs2)C(=O)c2snc(C(N)=O)c2N)cc1 (stereo not given)	21*	-1	7	-6	13	6	6
O=C1Nc2ccccc2O/C1=C\c1c(F)cccc1Cl	25*	0	0	12	-25	25	1
Cc1ccc(-c2ccc3c(c2)O[C@H](CN(C)Cc2ccccn2)[C@H](C)CN([C@H](C)CO)S3(=O)=O)cc1	/	/	0	/	-1[16.7 µM]	-31	/
COc1ccc(-c2cc3c(=O)n(CC(=O)Nc4ccc(Cl)cc4)ncn3n2)cc1	31*	/	/	11	5	-1	2
CC(=O)Nc1ccc(/C=N/NC(=O)CNC(=O)c2ccccc2)cc1	21*	1	/	0	13	9	2
O=C(O)c1ccccc1OC(C(=O)Nc1cc(Cl)cc(Cl)c1)c1ccccc1 (stereo not given)	36*	-3	-2	13	-1	-8	0
CC(C)C[C@H](NC(=O)c1[nH]cnc1C(=O)N[C@H](C)c1ccccc1)C(=O)OC(C)(C)C	-12	-2	-1	29	15	33	/
COc1cc(/C=N/NC(=O)c2cccnc2)ccc1OCC(=O)Nc1ccccc1Cl	116*	0	-1	-71	-35	0	0
CC=Cc1ccc2n(c1=O)C[C@@H]1[C@@H](CO)[C@H](C(=O)NCCCN(C)C)[C@H]2N1C(=O)c1ccccc1F (mixture of isomers)	/	/	-3	/	3[16.7 µM]	9	/
CCN(CC)Cc1cc2[nH]c3c4ccc(Cl)cc4ncc3c2cc1OC	24*	0	3	32	4	12	6
Cc1ccc(NC(=O)c2ncn(CC(=O)NCc3nc4ccccc4[nH]3)n2)cc1C	47*	-9	4	-40	-33	-2	-7
C[C@@H]1CN([C@@H](C)CO)S(=O)(=O)c2ccc(C#CC3CCCCC3)cc2O[C@H]1CN(C)C	/	/	8	/	35[16.7 µM]	-4	/
CCOC(=O)c1cccc(NC(=O)CCS(=O)(=O)c2ccc(Br)s2)c1	111*	-2	/	7	27	/	3
O=C(NC(=S)Nc1cccc(NC(=O)c2ccc(Cl)cc2Cl)c1)c1cccs1	44*	2	6	/	/	-15	-1
CCOc1ccc(-c2nnn(CC(=O)Nc3cccc(OC)c3)n2)cc1OCC	19*	0	0	/	3	18	0
CC(C)OC(=O)N(C)C[C@H]1OCc2ccccc2-c2c(n(C)c3ccccc23)C(=O)N([C@@H](C)CO)C[C@@H]1C	/	/	1	/	/	-24	/
O=C(NC1CCN(Cc2ccccc2)CC1)c1cccc(S(=O)(=O)Nc2ccc(SC(F)F)cc2)c1	26*	-3	1	27	9	-16	2
OC(COc1ccc(Cl)cc1)CN1CCC(Cc2ccccc2)CC1 (stereo not given)	-9	-2	-2	11	6	/	/
CCC(=O)N[C@@H]1C=C[C@H](CC(=O)NCC2CCCCC2)O[C@@H]1CO	/	/	0	-14	-3[16.7 µM]	12	/
CCOc1ccc2nc(C)cc(Nc3ccc4c(c3)OCCO4)c2c1	44*	-1	0	2	-34	/	4
Cc1ccc(NC(=O)Cn2nnc(C(=O)NCc3ccc(Cl)cc3)c2N)cc1F	77*	1	0	-6	5	2	1
O=C(Cc1ccc(F)cc1)Nc1nc(-c2ccc(F)c(F)c2)cs1	-4	-1	4	-17	-37	-2	/
Cc1nc(N2CCC(C)CC2)c2oc3ccccc3c2n1	-7	-2	/	/	/	/	/
O=C(C1CC1)N1CC[C@@H]2[C@H]1c1cc(-c3ccc(F)cc3)ccc1N[C@@H]2CO	/	/	2	-26	/	5	/
SMILES	dFosB act-1	CDK5 inh	Cneo AK release	PAX8 reporter	Env fusion inh	INS-1E GSIS act	dFosB act-2
Cc1ccc(CNC(=O)Cn2nnc(C(=O)Nc3cc(C)ccc3C)c2N)cc1	36*	1	8	12	1	19	0
CCCC#Cc1ccc2c(c1)O[C@@H](CN(C)Cc1ccncc1)[C@H](C)CN([C@H](C)CO)S2(=O)=O	/	/	-8	/	39[16.7 µM]	-32	/
CCN(Cc1ccc2c(c1)OCO2)C(=O)/C=C/c1cccc(Br)c1	-8	-2	-2	-16	15	0	/
O=C(Cn1c(=O)oc2ccccc21)Nc1ccc(S(=O)(=O)N2CCCCC2)cc1	60*	1	0	/	-33	/	5
COc1ccc(CCNC(=O)c2ccc(N(C)S(=O)(=O)c3ccc(C)cc3)cc2)cc1OC	-9	-1	1	16	14	-25	/
COc1cc(NC(=O)C2CCCN(S(=O)(=O)c3ccc4[nH]c(=O)ccc4c3)C2)cc(OC)c1 (stereo not given)	52*	-1	-1	13	-3	7	2
Cc1nn(Cc2ccccc2)c(Cl)c1/C=C/C(=O)OC(C(=O)NC(N)=O)C(C)C (stereo not given)	50*	-2	-3	-4	-8	47	-1
C/C=C/c1cnc2c(c1)C(=O)N([C@@H](C)CO)C[C@@H](C)[C@@H](CN(C)Cc1cncnc1)O2	/	/	-1	/	-13[16.7 µM]	9	/
CCCNC(=O)Nc1ccc2c(c1)C(=O)N(C)[C@@H]1CC[C@H](CC(=O)OC)O[C@H]1CO2	/	/	-6	-6	/	5	/
COc1ccccc1CC(=O)Nc1ccc([N+](=O)[O-])cc1O	24*	1	/	?	-3	-1	-6
O=C(N[C@@H]1CC[C@@H](CC(=O)N2CCCCC2)O[C@@H]1CO)c1ccc2c(c1)OCO2	/	/	-5	2	8[16.7 µM]	8	/
CN(C)S(=O)(=O)c1ccc(S(=O)(=O)NCc2ccc3c(c2)OCO3)cc1	36*	1	1	0	-1	-15	-6
CCCCS(=O)(=O)NCC1CCN(C(=O)C(=O)c2cc3ccccc3o2)CC1	/	/	/	12	-22	-1	/
COc1ccc(S(=O)(=O)N(C)C[C@@H]2OCCCC[C@@H](C)Oc3ccc(NC(=O)Nc4ccccc4)cc3C(=O)N([C@@H](C)CO)C[C@@H]2C)cc1	/	/	2	-25	44[16.7 µM]	11	/
Cn1c(=O)n(C)c2cc([N+](=O)[O-])c(N3CCN(C(=O)c4ccccc4Br)CC3)cc21	-7	0	/	16	30	-19	/
Cc1cc(C)n(CC(=O)NNC(=O)CCCOc2ccc(Cl)cc2C)n1	34*	0	0	10	7	38	4
CC(C)CC(=O)NC(=S)NCCc1ccccc1	-7	1	11	-14	-42	/	/
